# Experimental data as given in ChEMBL document CHEMBL1121494, “Prostaglandins and congeners. 22. Synthesis of 11-substituted derivatives of 11-deoxyprostaglandins E1 and E2. Potential bronchodilators” (1980).
# Test system: Cavia porcellus
# Assay: Relative potency against bronchoconstrictions, induced by intravenous administration of histamine at doses […] in guinea pig.
# Assay type: functional
# Procedure, shortened: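 Anesthetized guinea pigs (intraperitoneal urethane), curarized with iv gallamine; modified Konzett-Rossler set-up. Bronchoconstriction provoked by iv histamine or serotonin at 5.6-22.5 μg/kg, doses giving a 20 to 50 cm water rise in tracheal pressure; 12 s iv injections repeated every 5 min. Test compounds given iv. Broncholytic activity scored in at least four animals per spasmogen per dose level, expressed as potency relative to l-PGE₂.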
row,Compound,Relative potency
1,CCCCC[C@H](O)/C=C/[C@H]1C(SCC(C)O)CC(=O)[C@@H]1C/C=C\CCCC(=O)OC (some centres undefined),2
2,CCCCC[C@@H](O)/C=C/[C@H]1[C@H](SCCO)CC(=O)[C@@H]1C/C=C\CCCC(=O)OC,19
3,CCCCC[C@H](O)/C=C/[C@H]1[C@@H](SCCO)CC(=O)[C@@H]1C/C=C\CCCC(=O)OC,10
4,CCCCC[C@H](O)/C=C/[C@H]1C(SCC)CC(=O)[C@@H]1C/C=C\CCCC(=O)OC (some centres undefined),1
5,CCCCC[C@H](O)/C=C/[C@H]1C(SCC(=O)O)CC(=O)[C@@H]1C/C=C\CCCC(=O)OC (some centres undefined),0.1
6,CCCCC[C@H](O)/C=C/[C@H]1C(SCCCO)CC(=O)[C@@H]1C/C=C\CCCC(=O)OC (some centres undefined),0.8
7,CCCCC[C@H](O)/C=C/[C@H]1C(SCCN(CC)CC)CC(=O)[C@@H]1C/C=C\CCCC(=O)OC (some centres undefined),22
8,CCCCC[C@H](O)/C=C/[C@H]1C(SCCN(C)C)CC(=O)[C@@H]1C/C=C\CCCC(=O)OC (some centres undefined),14
9,CCCCC[C@H](O)/C=C/[C@H]1C(SCCS)CC(=O)[C@@H]1C/C=C\CCCC(=O)OC (some centres undefined),0.4
10,CCCCC[C@H](O)/C=C/[C@H]1C(Sc2cccc(O)c2)CC(=O)[C@@H]1C/C=C\CCCC(=O)OC (some centres undefined),0.2
11,CCCCC[C@H](O)/C=C/[C@H]1C(SCCC)CC(=O)[C@@H]1C/C=C\CCCC(=O)OC (some centres undefined),<0.2
12,CCCCC[C@H](O)/C=C/[C@H]1C(SCC(=O)OCC)CC(=O)[C@@H]1C/C=C\CCCC(=O)OC (some centres undefined),3
13,CCCCC[C@H](O)/C=C/C1CCC(=O)[C@@H]1C/C=C\CCCC(=O)O (some centres undefined),92
14,CCCCC[C@H](O)/C=C/[C@H]1C(SCCO)CC(=O)[C@@H]1CCCCCCC(=O)O (some centres undefined),104
15,CCCCCC(O)CSC1CC(=O)[C@H](C/C=C\CCCC(=O)OC)[C@H]1/C=C/[C@H](O)CCCCC (some centres undefined),<0.2
16,CCCCC[C@H](O)/C=C/[C@H]1C(SCCN)CC(=O)[C@@H]1C/C=C\CCCC(=O)OC (some centres undefined),0.3
17,CCCCC[C@H](O)/C=C/[C@H]1C(SCCCS)CC(=O)[C@@H]1C/C=C\CCCC(=O)OC (some centres undefined),9
18,CCCCC[C@H](O)/C=C/[C@H]1[C@H](SCCO)CC(=O)[C@@H]1C/C=C\CCCC(=O)O,55
19,CCCCC[C@H](O)/C=C/[C@H]1C(SCC(O)CO)CC(=O)[C@@H]1C/C=C\CCCC(=O)OC (some centres undefined),11
20,CCCCC[C@H](O)/C=C/[C@H]1[C@H](SCCO)CC(=O)[C@@H]1C/C=C\CCCC(=O)OC,100
21,CCCCC(O)C/C=C/[C@H]1[C@H](SCCO)CC(=O)[C@@H]1CCCCCCC(=O)O (mixture of isomers),24
22,CCCCCC(C)(O)/C=C/[C@H]1[C@H](SCCO)CC(=O)[C@@H]1CCCCCCC(=O)O (mixture of isomers),16
23,CCCCC(C)(O)C/C=C/[C@H]1[C@H](SCCO)CC(=O)[C@@H]1C/C=C\CCCC(=O)OC (mixture of isomers),109
24,CCCCCC/C=C/[C@H]1[C@H](SCCO)CC(=O)[C@@H]1C/C=C\CCCC(=O)OC (racemic),14
25,CCCCC[C@H](O)/C=C/[C@H]1[C@H](OCCO)CC(=O)[C@@H]1CCCCCCC(=O)O (racemic),14
26,CCCCC[C@H](O)/C=C/[C@H]1[C@H](OCCO)CC(=O)[C@@H]1C/C=C\CCCC(=O)OC (racemic),3
27,CCCCC[C@H](O)/C=C/[C@H]1[C@H](SCCO)CC(=O)[C@@H]1C/C=C\CCCC(=O)OC (racemic),30
28,CCCCC[C@@H](O)/C=C/[C@H]1[C@@H](SCCO)CC(=O)[C@@H]1C/C=C\CCCC(=O)OC (racemic),6
29,CCCCC[C@H](O)/C=C/[C@H]1[C@H](O)CC(=O)[C@@H]1C/C=C\CCCC(=O)O [DINOPROSTONE],570
